# Experimental data pooled from the literature.
# Protocols differ between the studies behind these lines.
# UGT1A6: UDP-glucuronosyltransferase 1A6 (UGT1A6, Homo sapiens, UniProt P19224)
# CYP2B6: Cytochrome P450 2B6 (CYP2B6, Homo sapiens, UniProt P20813)
Structure (SMILES),target or system,test,test system,conditions,measurement,value
Cc1ccn2c(C(=O)N3CCN(CCn4cc(C5CC5)nn4)CC3)c(C)nc2c1,HeLa,"cell growth or viability, resazurin",,,CC50,> 100 µM
COc1c(F)cccc1C=NNc1nc(-c2ccc(F)cc2)cs1,,haemolysis,human,"100 µM, 30 min, pH 7.4",haemolysis,36.6%
CCOP(=O)(OCC)[C@@H]1C[C@@H](n2cc(Cn3cc(C)c(=O)[nH]c3=O)nn2)ON1C (racemic),HEL,cell growth or viability,,72 h,CC50,> 100 µM
CN(CCC(=O)O)C(=O)c1ccc2c(c1)CC[C@@H]1[C@@H]2CC[C@]2(C)C(c3cncc(F)c3)=CC[C@@H]12,UGT1A6,"enzyme activity, inhibitor",,,IC50,> 30 µM
C[C@@H](Cn1ccc(-c2ccc(C#N)c(Cl)c2)n1)NC(=O)c1cc([C@@H](C)O)[nH]n1,UGT1A6,"enzyme activity, inhibitor","human, liver microsomes",,IC50,> 100 µM
COc1ccc(S(=O)(=O)Nc2c(C(=O)Nc3c(C(=O)O)cc(OC)c(OC)c3OC)cc(OC)c(OC)c2OC)cc1,HeLa,"cell growth or viability, XTT",,72 h,IC50,95 µM
Oc1c(Br)cc(Cl)c2cccnc12,,,"Sprague-Dawley rat, plasma","oral, 20 mg/kg",CL/F,85 mL/min/kg
Cc1cccc(F)c1N1CCC(N2Cc3cn(CC(C)(F)F)nc3N(Cc3ccccc3C(F)(F)F)C2=O)CC1,CYP2B6,"enzyme activity, inhibitor","human, liver microsomes",,IC50,> 10 µM
CCOc1ccccc1C=NNc1nc(-c2ccc(F)cc2)cs1,,haemolysis,human,"50 µM, 30 min, pH 7.4",haemolysis,16.8%
C[C@@H]1[C@H](O)[C@@H](C)/C=C/C=C/C=C/C=C/C=C/C=C/C=C/[C@H](O[C@@H]2O[C@H](C)[C@@H](O)[C@H](N)[C@@H]2O)C[C@@H]2O[C@](O)(C[C@@H](O)C[C@@H](O)[C@H](O)CC[C@@H](O)C[C@@H](O)CC(=O)O[C@H]1C)C[C@H](O)[C@H]2C(=O)O,,haemolysis,human,"4 µg/mL, 1 h",haemolysis,93.2%
CCOP(=O)(OCC)[C@@H]1C[C@@H](n2cc(Cn3ccc(=O)[nH]c3=O)nn2)ON1C (racemic),HeLa,cell growth or viability,,72 h,CC50,≥ 250 µM
COc1ccc(S(=O)(=O)Nc2cc(OC)c(NC(=O)CCCl)cc2OC)cc1,HeLa,"cell growth or viability, XTT",,72 h,IC50,16 µM
Fc1ccc(-c2csc(NN=Cc3ccc(C(F)(F)F)cc3)n2)cc1,,haemolysis,human,"100 µM, 30 min, pH 7.4",haemolysis,41%
OC(Cn1cncn1)(Cn1cncn1)c1ccc(F)cc1F,,haemolysis,human,"1 µg/mL, 1 h",haemolysis,3.39%
Fc1ccc(-c2csc(NN=Cc3cccs3)n2)cc1,,haemolysis,human,"50 µM, 30 min, pH 7.4",haemolysis,32.4%
C=CC(=O)N(C)CCOc1c(N)ncnc1-c1cc(F)cc(NC(=O)c2ccc(C3CC3)cc2F)c1C,CYP2B6,"enzyme activity, substrate",,"10 min, pH 7.4",Km,1.3 µM
Cc1ccn2c(C(=O)N3CCN(CCn4cc(-c5ccc(C(C)(C)C)cc5)nn4)CC3)c(C)nc2c1,HeLa,"cell growth or viability, resazurin",,,CC50,> 100 µM
CCOP(=O)(OCC)[C@@H]1C[C@H](n2cc(-c3ccccc3)nn2)ON1C,HeLa,cell growth or viability,,72 h,CC50,> 250 µM
Cc1cc(C)cc(-n2cc(CN3CCN(C(=O)c4c(C)nc5ccc(Cl)cn45)CC3)nn2)c1,HeLa,"cell growth or viability, resazurin",,,CC50,> 100 µM
CC(CCc1ccccc1)=NNc1nc(-c2ccc(F)cc2)cs1,,haemolysis,human,"50 µM, 30 min, pH 7.4",haemolysis,8.38%
Cc1nc2ccc(Cl)cn2c1C(=O)N1CCN(CCn2cc(-c3ccc(C(C)(C)C)cc3)nn2)CC1,HeLa,"cell growth or viability, resazurin",,,CC50,> 100 µM
Fc1ccc(-c2csc(NN=Cc3ccccc3C(F)(F)F)n2)cc1,,haemolysis,human,"100 µM, 30 min, pH 7.4",haemolysis,45.7%
Cc1nc2ccc(Cl)cn2c1C(=O)N1CCN(Cc2cn(-c3ccc([N+](=O)[O-])cc3)nn2)CC1,HeLa,"cell growth or viability, resazurin",,,CC50,> 100 µM
Fc1ccc(-c2csc(NN=Cc3ccc[nH]3)n2)cc1,,haemolysis,human,"50 µM, 30 min, pH 7.4",haemolysis,26.3%
Cc1nc2ccc(Cl)cn2c1C(=O)N1CCN(Cc2cn(-c3cccc(C(F)(F)F)c3)nn2)CC1,HeLa,"cell growth or viability, resazurin",,,CC50,> 100 µM
CCOP(=O)(OCC)[C@@H]1C[C@@H](n2cc(C(=O)OC)nn2)ON1C (relative stereo),HEL,cell growth or viability,,72 h,CC50,> 100 µM
Cc1ccn2c(C(=O)N3CCN(Cc4cn(-c5ccc([N+](=O)[O-])cc5)nn4)CC3)c(C)nc2c1,HeLa,"cell growth or viability, resazurin",,,CC50,> 100 µM
Oc1ccc(Cl)cc1C=NNc1nc(-c2ccc(F)cc2)cs1,,haemolysis,human,"100 µM, 30 min, pH 7.4",haemolysis,52.5%
Cc1ccn2c(C(=O)N3CCN(Cc4cn(-c5cccc([N+](=O)[O-])c5)nn4)CC3)c(C)nc2c1,HeLa,"cell growth or viability, resazurin",,,CC50,> 100 µM
CCOP(=O)(OCC)[C@@H]1C[C@H](n2cc(Cn3ccc(NC(C)=O)nc3=O)nn2)ON1C (racemic),HEL,cell growth or viability,,72 h,CC50,> 100 µM
